Assay results: ChEMBL document CHEMBL5053511, “Discovery of a Novel BCL-XL PROTAC Degrader with Enhanced BCL-2 Inhibition” (J Med Chem, 2021)
Activity calls are given as the source filed them. The calls are words filed in the database; no cut-off is given here.

Tests used:
[1] = system: MOLT-4; test: Cytotoxicity against human MOLT-4 cells assessed as reduction in cell viability measured after 48 hrs by MTS assay; assay type: functional, cell-based; conditions: MOLT-4, 48 h
[2] = biological target: T1, von Hippel-Lindau disease tumor suppressor/Apoptosis regulator Bcl-2 (Homo sapiens) (UniProt P10415+P40337); test: Binding affinity to VHL/BCL-2 in human RS4-11 cells assessed as ternary complex formation at up to 300 nM measured after 12 hrs in presence of VHL-032 by immunoprecipitation assay; assay type: cell-based
[3] = system: MOLT-4; test: Induction of apoptosis in human MOLT-4 cells assessed as early apoptotic cells at 10 nM measured after 48 hrs in presence of QVD by annexinV-FITC/propidium iodide staining based flow cytometry (reference value: 2%); assay type: functional
[4] = biological target: T1, von Hippel-Lindau disease tumor suppressor/Apoptosis regulator Bcl-2 (Homo sapiens); test: Binding affinity to VHL/BCL-2 in human RS4-11 cells assessed as ternary complex formation at up to 300 nM measured after 12 hrs by immunoprecipitation assay; assay type: cell-based
[5] = system: MOLT-4; test: Induction of apoptosis in human MOLT-4 cells assessed as […] in cleaved caspase-3 level at up to 1000 nM measured after 16 hrs by immunoblotting analysis; assay type: functional, cell-based
Summary of the method: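 MOLT-4 cells were treated at a range of concentrations for 16 h. Lysates were immunoblotted for cleaved and full caspase-3, cleaved and full PARP, and β-actin; blots representative of three experiments.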

[6] = system: MOLT-4; test: Induction of apoptosis in human MOLT-4 cells assessed as late apoptotic cells at 10 nM measured after 48 hrs in presence of QVD by annexinV-FITC/propidium iodide staining based flow cytometry (reference value: 1%); assay type: functional
[7] = system: Platelet; test: Cytotoxicity against platelets in human PRP assessed as reduction in cell viability measured after 48 hrs by MTS assay; assay type: cell-based
Summary of the method: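 Washed human platelets from PRP were kept in HEPES Tyrode's buffer with 1 µM PGE1 and 0.2 units/mL apyrase at 2×10^8/mL.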

[8] = biological target: T2, von Hippel-Lindau disease tumor suppressor/Bcl-2-like protein 1 (Homo sapiens, UniProt Q07817+P40337); test: Protac activity at VHL/BCL-XL in human MOLT-4 cells assessed as induction of BCL-XL degradation at 100 nM measured up to 72 hrs by Western blot analysis; assay type: cell-based
Summary of the method: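 MOLT-4 cells were treated with 100 nM for a series of times. For washout, cells were treated for 16 h and sampled at times after compound removal. BCL-XL and β-actin were immunoblotted.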

[9] = biological target: T2, von Hippel-Lindau disease tumor suppressor/Bcl-2-like protein 1; test: Binding affinity to VHL/ BCL-XL in human RS4-11 cells assessed as ternary complex formation at up to 300 nM measured after 12 hrs by immunoprecipitation assay; assay type: cell-based

T1 sequence (P10415 whole entry, looked up): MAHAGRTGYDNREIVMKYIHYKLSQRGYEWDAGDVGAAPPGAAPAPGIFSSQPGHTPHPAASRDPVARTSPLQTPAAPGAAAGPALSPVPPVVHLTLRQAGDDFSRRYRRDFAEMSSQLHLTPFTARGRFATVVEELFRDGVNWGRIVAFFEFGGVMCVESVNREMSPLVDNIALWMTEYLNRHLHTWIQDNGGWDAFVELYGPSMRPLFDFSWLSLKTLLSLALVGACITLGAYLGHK
T1 sequence (P40337 whole entry, looked up): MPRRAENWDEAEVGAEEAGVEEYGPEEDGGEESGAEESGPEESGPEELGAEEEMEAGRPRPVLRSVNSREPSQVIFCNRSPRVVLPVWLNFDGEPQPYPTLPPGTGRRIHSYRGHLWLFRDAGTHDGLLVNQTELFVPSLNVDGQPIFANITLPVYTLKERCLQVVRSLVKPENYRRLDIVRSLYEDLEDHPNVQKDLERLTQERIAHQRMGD
T2 sequence (P40337 whole entry, looked up): as above
T2 sequence (Q07817 whole entry, looked up): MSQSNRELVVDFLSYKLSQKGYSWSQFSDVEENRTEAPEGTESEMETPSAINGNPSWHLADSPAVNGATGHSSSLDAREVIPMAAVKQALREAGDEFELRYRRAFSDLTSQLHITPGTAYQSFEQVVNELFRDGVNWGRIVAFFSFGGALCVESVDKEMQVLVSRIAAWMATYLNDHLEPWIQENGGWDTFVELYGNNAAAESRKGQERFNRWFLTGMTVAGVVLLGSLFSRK

Activity [2]: inactive | Activity [4]: Active | Activity [8]: Active | Activity [9]: Active
SMILES: Cc1ncsc1-c1ccc([C@H](C)NC(=O)[C@@H]2C[C@@H](O)CN2C(=O)[C@@H](NC(=O)CCCCCCCCC(=O)NC[C@]2(C)CCC(c3ccc(Cl)cc3)=C(CN3CCN(c4ccc(C(=O)NS(=O)(=O)c5ccc(N[C@H](CCN6CCOCC6)CSc6ccccc6)c(S(=O)(=O)C(F)(F)F)c5)cc4)CC3)C2)C(C)(C)C)cc1
IC50 [1]: 0.0159 µM | Activity [3]: 1% | Activity [5]: Active | Activity [6]: 13% | IC50 [7]: 0.95 µM
